Among the data in ChEMBL document CHEMBL1150609, “New furanoid diterpenes from Caesalpinia pulcherrima” (2002) are Activity and zone of inhibition values, retold here.

Each structure is given as a SMILES string.

One assay has as its system Trichophyton mentagrophytes. As to the kind of experiment: Antimicrobial activity against Trichophyton mentagrophytes UPCC 4193 assessed as antimicrobial index at 30 ug after 72 hrs. Format: functional.
Settings: not given
Regarding `COc1cccc(OC)c1C(=O)OCc1ccccc1`, the Activity turned out to be 0.4.
For `Clc1ccccc1C(c1ccccc1)(c1ccccc1)n1ccnc1` [CLOTRIMAZOLE], the Activity is reported as 1.1.
On to `C=C1c2ccoc2C[C@H]2[C@H]1C[C@@H](OC(=O)c1ccccc1)[C@@]1(O)C(C)(C)CCC[C@]21C` [ISOVOUACAPENOL A], for which the Activity was 0.2.
Still for that read-out and setting: next, `CC1(C)CCC[C@]2(C)[C@H]3Cc4occc4[C@@](C)(O)[C@@H]3C[C@@H](OC(=O)c3ccccc3)[C@@]12O` [ISOVOUACAPENOL B]: 0.3.

In a further assay the test system is Escherichia coli. In words: Antimicrobial activity against Escherichia coli UPCC 1195 assessed as antimicrobial index at 30 ug after 24 hrs. It counts as functional.
Settings: not given
For the compound `COc1cccc(OC)c1C(=O)OCc1ccccc1`, the Activity is recorded as 0.2.
Turning to `C=C1c2ccoc2C[C@H]2[C@H]1C[C@@H](OC(=O)c1ccccc1)[C@@]1(O)C(C)(C)CCC[C@]21C` [ISOVOUACAPENOL A], the Activity worked out at 0.2.
The same measure, in the same setting: under `CC1(C)CCC[C@]2(C)[C@H]3Cc4occc4[C@@](C)(O)[C@@H]3C[C@@H](OC(=O)c3ccccc3)[C@@]12O` [ISOVOUACAPENOL B] stands 0.2.

In another assay the test system is Bacillus subtilis. As to the kind of experiment: Antimicrobial activity against Bacillus subtilis UPCC 1149 assessed as clearing zone at 30 ug after 24 hrs. It counts as functional. The conditions noted are these: read-out: IZ. In outline:
(§1)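 Agar-well diffusion. 24 h cultures were suspended in 0.1% peptone water at about 6 × 10^8 cells/mL, and 0.1 mL was seeded into a nutrient agar overlay. Three 10 mm wells were cut per plate, each loaded with sample in 95% EtOH (70 µg test sample; 30 µg standard). Plates were incubated at 30 ± 1 °C for 24 h, and the clear inhibition zone was measured in mm.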
As to `COc1cccc(OC)c1C(=O)OCc1ccccc1`, the zone of inhibition at 30 µg/disc was 13 mm.
The same measure, in the same setting: under `C=C1c2ccoc2C[C@H]2[C@H]1C[C@@H](OC(=O)c1ccccc1)[C@@]1(O)C(C)(C)CCC[C@]21C` [ISOVOUACAPENOL A] stands 15 mm; under `CC1(C)CCC[C@]2(C)[C@H]3Cc4occc4[C@@](C)(O)[C@@H]3C[C@@H](OC(=O)c3ccccc3)[C@@]12O` [ISOVOUACAPENOL B], 14 mm.

Another assay deals with Bacillus subtilis. As to the kind of experiment: Antimicrobial activity against Bacillus subtilis UPCC 1149 assessed as antimicrobial index at 30 ug after 24 hrs. Format: functional.
Settings: not given
Take `COc1cccc(OC)c1C(=O)OCc1ccccc1`: the Activity was 0.3.
The same measure, in the same setting: under `C=C1c2ccoc2C[C@H]2[C@H]1C[C@@H](OC(=O)c1ccccc1)[C@@]1(O)C(C)(C)CCC[C@]21C` [ISOVOUACAPENOL A] stands 0.5; under `CC1(C)CCC[C@]2(C)[C@H]3Cc4occc4[C@@](C)(O)[C@@H]3C[C@@H](OC(=O)c3ccccc3)[C@@]12O` [ISOVOUACAPENOL B], 0.4.

The next assay relates to Pseudomonas aeruginosa. As to the kind of experiment: Antimicrobial activity against Pseudomonas aeruginosa UPCC 1244 assessed as antimicrobial index at 30 ug after 24 hrs.
Settings: not given
Format: functional.
Take `COc1cccc(OC)c1C(=O)OCc1ccccc1`: the Activity stood at 0.3.
Same read-out and setting: under `C=C1c2ccoc2C[C@H]2[C@H]1C[C@@H](OC(=O)c1ccccc1)[C@@]1(O)C(C)(C)CCC[C@]21C` [ISOVOUACAPENOL A] stands 0.2; under `CC1(C)CCC[C@]2(C)[C@H]3Cc4occc4[C@@](C)(O)[C@@H]3C[C@@H](OC(=O)c3ccccc3)[C@@]12O` [ISOVOUACAPENOL B], 0.4.

A further assay has as its system Pseudomonas aeruginosa. In words: Antimicrobial activity against Pseudomonas aeruginosa UPCC 1244 assessed as clearing zone at 30 ug after 24 hrs. Format: functional. Conditions: read-out: IZ. In outline: as §1
Take `COc1cccc(OC)c1C(=O)OCc1ccccc1`: the zone of inhibition at 30 µg/disc was 13 mm.
Same read-out and setting: next, `C=C1c2ccoc2C[C@H]2[C@H]1C[C@@H](OC(=O)c1ccccc1)[C@@]1(O)C(C)(C)CCC[C@]21C` [ISOVOUACAPENOL A]: 12 mm; `CC1(C)CCC[C@]2(C)[C@H]3Cc4occc4[C@@](C)(O)[C@@H]3C[C@@H](OC(=O)c3ccccc3)[C@@]12O` [ISOVOUACAPENOL B]: 14 mm.

In a further assay the test system is Staphylococcus aureus. In words: Antimicrobial activity against Staphylococcus aureus UPCC 1143 assessed as antimicrobial index at 30 ug after 24 hrs. It counts as functional.
Settings: not given
For `COc1cccc(OC)c1C(=O)OCc1ccccc1`, the Activity was 0.2.
On the same count and under the same terms, under `C=C1c2ccoc2C[C@H]2[C@H]1C[C@@H](OC(=O)c1ccccc1)[C@@]1(O)C(C)(C)CCC[C@]21C` [ISOVOUACAPENOL A] stands 0.6.
Still for that read-out and setting: under `CC1(C)CCC[C@]2(C)[C@H]3Cc4occc4[C@@](C)(O)[C@@H]3C[C@@H](OC(=O)c3ccccc3)[C@@]12O` [ISOVOUACAPENOL B] stands 0.4.

For another assay, the system named is Trichophyton mentagrophytes. In words: Antimicrobial activity against Trichophyton mentagrophytes UPCC 4193 assessed as clearing zone at 30 ug after 72 hrs. Format: functional. The conditions noted are these: read-out: IZ. In a few lines: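 T. mentagrophytes was grown as a 5-day culture and suspended in 0.1% peptone water at about 6 × 10^8 cells/mL. A 0.1 mL aliquot was seeded into a potato dextrose agar overlay with three 10 mm wells, each dosed in 95% EtOH (70 µg test sample; 30 µg standard). Plates were incubated at 30 ± 1 °C for 72 h, and the clear inhibition zone was read in mm.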
Regarding `COc1cccc(OC)c1C(=O)OCc1ccccc1`, the zone of inhibition at 30 µg/disc was determined as 14 mm.
Take `Clc1ccccc1C(c1ccccc1)(c1ccccc1)n1ccnc1` [CLOTRIMAZOLE]: the zone of inhibition at 30 µg/disc is 21 mm.
Same read-out and setting: under `C=C1c2ccoc2C[C@H]2[C@H]1C[C@@H](OC(=O)c1ccccc1)[C@@]1(O)C(C)(C)CCC[C@]21C` [ISOVOUACAPENOL A] stands 12 mm.
For the compound `CC1(C)CCC[C@]2(C)[C@H]3Cc4occc4[C@@](C)(O)[C@@H]3C[C@@H](OC(=O)c3ccccc3)[C@@]12O` [ISOVOUACAPENOL B], the zone of inhibition at 30 µg/disc was 13 mm.

In a further assay the test system is Escherichia coli. As to the kind of experiment: Antimicrobial activity against Escherichia coli UPCC 1195 assessed as clearing zone at 30 ug after 24 hrs. It counts as functional. Conditions: read-out: IZ. In outline:
as §1
With `COc1cccc(OC)c1C(=O)OCc1ccccc1`, the zone of inhibition at 30 µg/disc was found to be 12 mm.
The same measure, in the same setting: under `C=C1c2ccoc2C[C@H]2[C@H]1C[C@@H](OC(=O)c1ccccc1)[C@@]1(O)C(C)(C)CCC[C@]21C` [ISOVOUACAPENOL A] stands 12 mm.
The same measure, in the same setting: next, `CC1(C)CCC[C@]2(C)[C@H]3Cc4occc4[C@@](C)(O)[C@@H]3C[C@@H](OC(=O)c3ccccc3)[C@@]12O` [ISOVOUACAPENOL B]: 12 mm.

A further assay concerns Candida albicans. As to the kind of experiment: Antimicrobial activity against Candida albicans UPCC 2168 assessed as clearing zone at 30 ug after 48 hrs. It counts as functional. The conditions noted are these: read-out: IZ. In a few lines:
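C. albicans was grown as a 24 h culture, suspended at about 6 × 10^8 cells/mL in 0.1% peptone water, and 0.1 mL was seeded into a glucose yeast peptone agar overlay. Three 10 mm wells per plate received sample in 95% EtOH (70 µg test sample; 30 µg standard). Plates were incubated at 30 ± 1 °C for 48 h, and the clear growth-inhibition zone was measured in mm.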
Regarding `COc1cccc(OC)c1C(=O)OCc1ccccc1`, the zone of inhibition at 30 µg/disc is 14 mm.
Still for that read-out and setting: next, `Clc1ccccc1C(c1ccccc1)(c1ccccc1)n1ccnc1` [CLOTRIMAZOLE]: 20 mm.
In the case of `C=C1c2ccoc2C[C@H]2[C@H]1C[C@@H](OC(=O)c1ccccc1)[C@@]1(O)C(C)(C)CCC[C@]21C` [ISOVOUACAPENOL A], the zone of inhibition at 30 µg/disc worked out at 14 mm.
On the same count and under the same terms, under `CC1(C)CCC[C@]2(C)[C@H]3Cc4occc4[C@@](C)(O)[C@@H]3C[C@@H](OC(=O)c3ccccc3)[C@@]12O` [ISOVOUACAPENOL B] stands 14 mm.

For another assay, the system named is Aspergillus niger. In words: Antimicrobial activity against Aspergillus niger UPCC 3701 assessed as antimicrobial index at 30 ug after 48 hrs. It counts as functional.
Settings: not given
For the compound `COc1cccc(OC)c1C(=O)OCc1ccccc1`, the Activity was 0.
Regarding `C=C1c2ccoc2C[C@H]2[C@H]1C[C@@H](OC(=O)c1ccccc1)[C@@]1(O)C(C)(C)CCC[C@]21C` [ISOVOUACAPENOL A], the Activity came to 0.
With `CC1(C)CCC[C@]2(C)[C@H]3Cc4occc4[C@@](C)(O)[C@@H]3C[C@@H](OC(=O)c3ccccc3)[C@@]12O` [ISOVOUACAPENOL B], the Activity was determined as 0.2.

The test system of another assay is Staphylococcus aureus. As to the kind of experiment: Antimicrobial activity against Staphylococcus aureus UPCC 1143 assessed as clearing zone at 30 ug after 24 hrs. It counts as functional. Conditions: read-out: IZ. In a few lines:
as §1
`COc1cccc(OC)c1C(=O)OCc1ccccc1`: the zone of inhibition at 30 µg/disc is 12 mm.
Take `C=C1c2ccoc2C[C@H]2[C@H]1C[C@@H](OC(=O)c1ccccc1)[C@@]1(O)C(C)(C)CCC[C@]21C` [ISOVOUACAPENOL A]: the zone of inhibition at 30 µg/disc worked out at 16 mm.
Take `CC1(C)CCC[C@]2(C)[C@H]3Cc4occc4[C@@](C)(O)[C@@H]3C[C@@H](OC(=O)c3ccccc3)[C@@]12O` [ISOVOUACAPENOL B]: the zone of inhibition at 30 µg/disc stood at 14 mm.

The subject of a further assay is Candida albicans. As to the kind of experiment: Antimicrobial activity against Candida albicans UPCC 2168 assessed as antimicrobial index at 30 ug after 48 hrs.
Settings: not given
Format: functional.
With `COc1cccc(OC)c1C(=O)OCc1ccccc1`, the Activity was determined as 0.4.
Regarding `Clc1ccccc1C(c1ccccc1)(c1ccccc1)n1ccnc1` [CLOTRIMAZOLE], the Activity worked out at 1.
As for `C=C1c2ccoc2C[C@H]2[C@H]1C[C@@H](OC(=O)c1ccccc1)[C@@]1(O)C(C)(C)CCC[C@]21C` [ISOVOUACAPENOL A], the Activity is given as 0.4.
Regarding `CC1(C)CCC[C@]2(C)[C@H]3Cc4occc4[C@@](C)(O)[C@@H]3C[C@@H](OC(=O)c3ccccc3)[C@@]12O` [ISOVOUACAPENOL B], the Activity is reported as 0.4.

The test system of another assay is Aspergillus niger. In words: Antimicrobial activity against Aspergillus niger UPCC 3701 assessed as clearing zone at 30 ug after 48 hrs. The conditions noted are these: read-out: IZ. It counts as functional.
As for `CC1(C)CCC[C@]2(C)[C@H]3Cc4occc4[C@@](C)(O)[C@@H]3C[C@@H](OC(=O)c3ccccc3)[C@@]12O` [ISOVOUACAPENOL B], the zone of inhibition at 30 µg/disc came out at 12 mm.
